Test: Drug level in Wistar rat plasma treated with 1-Hydroxyl-2-cyano-3-(4-(methyl-L-glutaminate-N5-yl)-benzyloxy)-12-oxo-oleana-2(3),9(11)-dien-28-oic Acid Methyl Ester assessed as esterase-mediated metabolite formation at 100 uM after 8 hrs by HPLC analysis
Format: ADME
How it was run: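 Plasma, and kidney and liver homogenates in PBS, from three Wistar rats; substrate added at 100 μM at 37 °C; metabolite measured by HPLC every 60 min for 8 h; mean ± SD of three experiments.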

Drug metabolism: Metabolite_Detected
Structure (SMILES): COC(=O)[C@]12CCC(C)(C)C[C@H]1[C@H]1C(=O)C=C3[C@@]4(C)[C@@H](O)C(C#N)=C(OCc5ccc(NC(=O)CC[C@H](N)C(=O)O)cc5)C(C)(C)[C@@H]4CC[C@@]3(C)[C@]1(C)CC2
